Laboratory results from PMC2771199 (Bioorganic & medicinal chemistry, 2009).
Entries after “also recorded” stand apart in the source; their conditions may differ. Read-outs that look alike come from different tables or passages of the source. Values belong to the compound of their own block, whether it stands above or below them. Where a SMILES comes first, the peptide text is derived from it. The star is where a group is joined. Dnp = O=[N+]([O-])c1ccc(*)c([N+](=O)[O-])c1

Experiments:
LPA2 [1] = target: T1, LPA2 (Homo sapiens, UniProt Q9HBW0); conditions: previously reported antagonists, cited from earlier work; for IC50: read-out: IC50 LPA2, NE no effect
LPA1 [2] = target: T2, LPA1 (Homo sapiens, UniProt Q92633); conditions: read-out: IC50 LPA1; previously reported antagonists; NE no effect; cited from earlier work
LPA3 [3] = target: T3, LPA3 (Homo sapiens, UniProt Q9UBY5); conditions: previously reported antagonists, cited from earlier work
T3 sequence (Q9UBY5 1-353): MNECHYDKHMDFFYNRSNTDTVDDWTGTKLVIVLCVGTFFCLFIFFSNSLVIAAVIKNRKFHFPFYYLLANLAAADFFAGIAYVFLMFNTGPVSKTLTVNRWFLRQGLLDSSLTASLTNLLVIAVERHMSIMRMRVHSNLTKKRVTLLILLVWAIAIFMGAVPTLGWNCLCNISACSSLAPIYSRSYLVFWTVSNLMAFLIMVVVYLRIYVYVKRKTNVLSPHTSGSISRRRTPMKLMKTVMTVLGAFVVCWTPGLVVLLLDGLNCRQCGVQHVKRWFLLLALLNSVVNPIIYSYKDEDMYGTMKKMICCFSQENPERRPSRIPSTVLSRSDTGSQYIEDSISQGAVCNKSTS

LPA5 [4] = target: T4, LPA5 (Homo sapiens, UniProt Q9H1C0); conditions: read-out: IC50 LPA5; previously reported antagonists; NE no effect; cited from earlier work
LPA4 [5] = target: T5, LPA4 (Homo sapiens, UniProt Q99677); conditions: read-out: IC50 LPA4; previously reported antagonists; NE no effect; cited from earlier work
LPA2 [6] = target: T1, LPA2; experiment: LPA receptor-promoted intracellular Ca2+ mobilization, LPA2; format: cell-based; conditions: read-out: IC50 LPA2; dose response
In short: (§1)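 Cells stably expressing the given LPA receptor were plated and cultured overnight, then moved to serum-free medium for 4-6 h and loaded with fura-2. Intracellular Ca2+ was read on a plate fluorometer as the ratio of 520 nm emission under 340 vs 380 nm excitation. Test compounds were dissolved in methanol, diluted in buffer, and run in quadruplicate. IC50 was taken from concentration-response curves.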

LPA4 [7] = target: T5, LPA4; experiment: LPA receptor-promoted intracellular Ca2+ mobilization, LPA4; format: cell-based; conditions: read-out: IC50 LPA4; dose response
In short: as §1

LPA1 [8] = target: T2, LPA1; experiment: LPA receptor-promoted intracellular Ca2+ mobilization, LPA1; format: cell-based; conditions: for IC50: read-out: IC50 LPA1, dose response; for LPA1 antagonist activity (in words): Ca2+ assay
In short: as §1

LPA5 [9] = target: T4, LPA5; experiment: LPA receptor-promoted intracellular Ca2+ mobilization, LPA5; format: cell-based; conditions: for IC50: read-out: IC50 LPA5, dose response
In short: as §1

LPA3 [10] = target: T3, LPA3; experiment: LPA receptor-promoted intracellular Ca2+ mobilization, LPA3; format: cell-based; conditions: for % inhibition at 10μM: Table 3, LPA3 inhibition; for LPA3 antagonist activity (in words): Ca2+ assay
[11] = 10 μM compound against 200 nM LPA

T2 sequence (Q92633 whole entry, species assumed): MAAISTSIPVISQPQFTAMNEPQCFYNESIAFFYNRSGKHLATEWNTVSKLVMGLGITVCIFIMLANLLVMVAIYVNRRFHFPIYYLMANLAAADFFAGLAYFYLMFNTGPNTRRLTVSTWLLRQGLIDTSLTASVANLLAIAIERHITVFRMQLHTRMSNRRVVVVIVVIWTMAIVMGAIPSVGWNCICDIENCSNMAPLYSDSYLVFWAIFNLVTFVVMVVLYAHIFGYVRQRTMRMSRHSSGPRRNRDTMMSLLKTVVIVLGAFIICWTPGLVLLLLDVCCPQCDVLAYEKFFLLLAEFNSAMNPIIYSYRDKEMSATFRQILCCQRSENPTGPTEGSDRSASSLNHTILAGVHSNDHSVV
T1 sequence (Q9HBW0 whole entry, species assumed): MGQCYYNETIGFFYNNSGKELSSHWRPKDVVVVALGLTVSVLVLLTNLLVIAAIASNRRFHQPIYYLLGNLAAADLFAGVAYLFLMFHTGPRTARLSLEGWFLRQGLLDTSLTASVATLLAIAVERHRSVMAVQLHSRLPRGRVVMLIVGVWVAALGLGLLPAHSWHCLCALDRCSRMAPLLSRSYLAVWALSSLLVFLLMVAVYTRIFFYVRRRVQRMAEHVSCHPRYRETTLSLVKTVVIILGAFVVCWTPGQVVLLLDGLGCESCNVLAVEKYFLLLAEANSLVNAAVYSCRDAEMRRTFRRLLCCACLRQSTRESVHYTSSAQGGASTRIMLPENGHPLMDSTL
T5 sequence (Q99677 whole entry, species assumed): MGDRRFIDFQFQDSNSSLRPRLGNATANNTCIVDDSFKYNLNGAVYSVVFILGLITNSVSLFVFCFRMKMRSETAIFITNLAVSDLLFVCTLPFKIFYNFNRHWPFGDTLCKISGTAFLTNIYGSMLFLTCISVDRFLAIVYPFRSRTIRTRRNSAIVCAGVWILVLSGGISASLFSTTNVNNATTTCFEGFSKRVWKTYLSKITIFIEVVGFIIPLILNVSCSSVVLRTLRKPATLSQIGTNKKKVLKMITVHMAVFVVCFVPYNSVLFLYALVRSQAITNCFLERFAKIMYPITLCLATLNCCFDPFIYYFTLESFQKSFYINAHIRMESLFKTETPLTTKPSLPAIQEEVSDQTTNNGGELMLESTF
T4 sequence (Q9H1C0 whole entry, species assumed): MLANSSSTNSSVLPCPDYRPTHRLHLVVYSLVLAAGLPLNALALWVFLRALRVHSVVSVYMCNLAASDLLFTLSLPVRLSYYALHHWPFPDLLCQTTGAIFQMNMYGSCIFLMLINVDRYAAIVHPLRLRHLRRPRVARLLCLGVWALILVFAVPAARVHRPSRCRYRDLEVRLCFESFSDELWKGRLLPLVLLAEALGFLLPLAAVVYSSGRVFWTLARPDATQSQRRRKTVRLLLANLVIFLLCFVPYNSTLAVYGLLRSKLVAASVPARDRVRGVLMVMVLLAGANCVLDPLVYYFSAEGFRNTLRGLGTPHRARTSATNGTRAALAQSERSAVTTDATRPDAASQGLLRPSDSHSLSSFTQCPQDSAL

Structure (SMILES): NCC(=O)N[C@@H](CSc1ccc([N+](=O)[O-])cc1[N+](=O)[O-])C(=O)N[C@@H](CCC(=O)O)C(=O)O [Compound 1] (H-Gly-Cys(Dnp)-Glu-OH)
- IC50 (LPA2 [1]): > 10 µM
- IC50 (LPA1 [2]): > 10 µM
- Imax LPA3 (LPA3 [3]): 69.8%
- IC50 (LPA5 [4]): > 10 µM
- IC50 (LPA4 [5]): > 10 µM

Structure (SMILES): O=C(O)/C=C/C(=O)Nc1cccc(NC(=O)/C=C/C(=O)O)c1 [Compound 2]
- IC50 (LPA3 [3]; read-out: IC50 LPA3, NE no effect): > 10 µM
- IC50 (LPA5 [4]): > 10 µM
- IC50 (LPA4 [5]): > 10 µM

Structure (SMILES): O=C(O)/C=C/C(=O)Nc1cccc(NC(=O)/C=C/C(=O)O)c1C(=O)O [Compound 3]
- Imax LPA2 (LPA2 [1]): 53.3%
- IC50 (LPA1 [2]): > 10 µM
- Imax LPA3 (LPA3 [3]): 81.7%
- IC50 (LPA5 [4]): > 10 µM
- IC50 (LPA4 [5]): > 10 µM

Structure (SMILES): O=C(O)/C=C/C(=O)Nc1ccc(Oc2cccc(Oc3ccc(NC(=O)/C=C/C(=O)O)cc3)c2)cc1 [Compound 4]
- IC50 (LPA5 [4]): > 10 µM
- IC50 (LPA4 [5]): > 10 µM

Structure (SMILES): O=C(O)COc1ccc(N2C(=O)c3ccc(Oc4cccc([N+](=O)[O-])c4)cc3C2=O)cc1 [Compound 6]
- % inhibition at 10μM (LPA3 [10]; [11]): agonist

Structure (SMILES): O=C1c2ccc(Oc3cccc([N+](=O)[O-])c3)cc2C(=O)N1Cc1cccnc1 [Compound 8]
- LPA3 antagonist activity (in words) (LPA3 [10]): active

Structure (SMILES): Cc1ccc(Oc2ccc3c(c2)C(=O)N(CC2CCCO2)C3=O)cc1 (stereo not shown) [Compound 14]
- LPA3 antagonist activity (in words) (LPA3 [10]): not active

Structure (SMILES): O=C(O)c1ccc2c(c1)C(=O)N(c1cccc(Oc3ccc([N+](=O)[O-])cc3)c1)C2=O [Compound 20]
- IC50 (LPA2 [6]): > 10 µM
- IC50 (LPA4 [7]): > 10 µM
- LPA1 antagonist activity (in words) (LPA1 [8]): LPA1 antagonists
- fold increase in potency compared to compound 5 (LPA3 [10]; LPA3 IC50 versus compound 5): 6 fold
- % inhibition at 10μM (LPA3 [10]; [11]): > 50%
- LPA5 antagonist activity (in words) (LPA5 [9]; Ca2+ assay): LPA5 antagonist

The next lines start with results.

- IC50 (LPA2 [6]): > 10 µM
- IC50 (LPA4 [7]): > 10 µM
- IC50 (LPA1 [8]): > 10 µM
- IC50 (LPA5 [9]): > 10 µM
Structure (SMILES): O=C(O)CN1C(=O)c2ccc(Oc3cccc([N+](=O)[O-])c3)cc2C1=O [Compound 5, [5-(3-nitrophenoxy)-1,3-dioxo-1,3-dihydro-2-isoindol-2-yl]acetic acid]
- IC50 (LPA2 [1]): > 10 µM
- IC50 (LPA1 [2]): > 10 µM
- IC50 (LPA5 [4]): > 10 µM
- IC50 (LPA4 [5]): > 10 µM

- IC50 (LPA2 [6]): > 10 µM
- IC50 (LPA4 [7]): > 10 µM
- IC50 (LPA1 [8]): > 10 µM
- LPA3 antagonist activity (in words) (LPA3 [10]; listed as compound 11): no antagonist activity
- IC50 (LPA3 [10]; read-out: IC50 LPA3, dose response, activation by 200 nM LPA): > 10 µM
- inhibition at 10 µM (LPA3 [10]; read-out: Percent inhibiton at 10μM, Table 2, 10 μM compound against 200 nM LPA): < 10%
- IC50 (LPA5 [9]): > 10 µM
Structure (SMILES): O=C(O)CN1C(=O)c2ccc(Oc3ccc([N+](=O)[O-])cc3)cc2C1=O [Compound 11]
- LPA3 antagonist activity (in words) (LPA3 [10]): no inhibition; also recorded: no activity

- IC50 (LPA2 [6]): > 10 µM
- IC50 (LPA4 [7]): > 10 µM
- LPA1 antagonist activity (in words) (LPA1 [8]): LPA1 antagonists
- IC50 (LPA5 [9]): > 10 µM
Structure (SMILES): Cc1ccc(Oc2ccc3c(c2)C(=O)N(CC(=O)O)C3=O)cc1 [Compound 12]

- % inhibition at 10μM (LPA3 [10]; [11]): Agonist
Structure (SMILES): O=C(O)CN1C(=O)c2ccc(C(=O)c3cccc([N+](=O)[O-])c3)cc2C1=O [Compound 15]

- % inhibition at 10μM (LPA3 [10]; [11]): Agonist
Structure (SMILES): CC(=O)COc1ccc(NC(=O)CN2C(=O)c3ccc([N+](=O)[O-])cc3C2=O)cc1 [Compound 18]
